Results on four compounds are retold here after ChEMBL document CHEMBL1134320, “Structure of protein tyrosine phosphatase 1B in complex with inhibitors bearing two phosphotyrosine mimetics” (J Med Chem, 2001).

The target of assay [1] is T1, Tyrosine-protein phosphatase non-receptor type 4 (Homo sapiens) (UniProt P29074).
T1 sequence (whole entry): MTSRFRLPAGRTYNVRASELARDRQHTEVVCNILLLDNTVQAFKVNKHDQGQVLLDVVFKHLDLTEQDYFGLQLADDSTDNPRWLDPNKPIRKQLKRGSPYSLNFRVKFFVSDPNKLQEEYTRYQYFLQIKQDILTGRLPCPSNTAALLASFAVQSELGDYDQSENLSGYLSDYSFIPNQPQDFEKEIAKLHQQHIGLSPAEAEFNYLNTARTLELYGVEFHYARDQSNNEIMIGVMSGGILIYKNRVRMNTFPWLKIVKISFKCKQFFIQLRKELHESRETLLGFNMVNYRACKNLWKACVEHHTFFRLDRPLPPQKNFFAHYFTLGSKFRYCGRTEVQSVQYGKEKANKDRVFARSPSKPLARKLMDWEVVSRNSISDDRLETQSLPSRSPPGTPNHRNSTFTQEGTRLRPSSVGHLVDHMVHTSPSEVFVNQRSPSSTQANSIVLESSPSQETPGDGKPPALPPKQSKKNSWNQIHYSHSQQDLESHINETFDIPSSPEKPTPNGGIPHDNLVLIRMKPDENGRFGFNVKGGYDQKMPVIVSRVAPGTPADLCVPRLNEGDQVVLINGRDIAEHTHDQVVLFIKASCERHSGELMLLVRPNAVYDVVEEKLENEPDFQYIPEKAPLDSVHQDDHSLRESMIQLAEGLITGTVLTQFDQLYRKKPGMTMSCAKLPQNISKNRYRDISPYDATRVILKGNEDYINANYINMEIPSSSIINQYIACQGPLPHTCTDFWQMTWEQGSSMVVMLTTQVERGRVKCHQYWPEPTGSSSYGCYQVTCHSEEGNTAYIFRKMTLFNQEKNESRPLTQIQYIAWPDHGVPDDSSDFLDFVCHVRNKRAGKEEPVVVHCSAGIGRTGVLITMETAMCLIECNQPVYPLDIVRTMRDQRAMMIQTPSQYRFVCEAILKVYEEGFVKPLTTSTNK
Nature of the assay: Inhibitory activity against Protein tyrosine phosphatase PTPmeg-1 at 500 uM. In outline:
(§1)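 Percent inhibition was measured at the single inhibitor concentration given in the line, using the FDP fluorogenic substrate at about each enzyme's KM. For CDC25a, flag-tagged protein was made in Sf9 cells (moi 5, 27 °C, 72 h) and purified on anti-flag resin to over 80% purity.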

Assay [2] has as its target T1, Tyrosine-protein phosphatase non-receptor type 4 (Homo sapiens). Nature of the assay: Inhibitory activity against Protein tyrosine phosphatase PTPmeg-1 at 380 uM. In outline:
as §1

The target of assay [3] is T2, M-phase inducer phosphatase 1 (Homo sapiens) (UniProt P30304).
T2 sequence (whole entry): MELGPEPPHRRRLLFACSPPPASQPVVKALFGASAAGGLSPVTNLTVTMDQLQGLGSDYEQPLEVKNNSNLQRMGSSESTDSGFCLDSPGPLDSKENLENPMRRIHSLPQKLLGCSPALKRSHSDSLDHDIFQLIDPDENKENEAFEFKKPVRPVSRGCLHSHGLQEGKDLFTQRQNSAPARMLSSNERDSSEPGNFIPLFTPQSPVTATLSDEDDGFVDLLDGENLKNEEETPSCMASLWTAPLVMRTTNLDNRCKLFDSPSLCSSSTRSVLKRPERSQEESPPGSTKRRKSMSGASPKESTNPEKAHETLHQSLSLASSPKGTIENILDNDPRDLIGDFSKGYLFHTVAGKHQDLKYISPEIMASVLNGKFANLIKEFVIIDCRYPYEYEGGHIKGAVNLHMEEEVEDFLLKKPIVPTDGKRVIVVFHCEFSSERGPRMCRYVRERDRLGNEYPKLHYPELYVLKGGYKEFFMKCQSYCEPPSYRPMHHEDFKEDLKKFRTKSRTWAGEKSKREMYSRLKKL
Nature of the assay: Inhibitory activity against Protein tyrosine phosphatase cell division cycle 25A at 250 uM. In a few lines:
as §1

Assay [4] deals with T1, Tyrosine-protein phosphatase non-receptor type 4 (Homo sapiens). Kind of assay: Inhibitory activity against Protein tyrosine phosphatase PTPmeg-1 at 250 uM. In outline:
as §1

In assay [5] the target is T2, M-phase inducer phosphatase 1 (Homo sapiens). Nature of the assay: Inhibitory activity against Protein tyrosine phosphatase cell division cycle 25A at 250 uM.

For the compound `O=P(O)(O)C(F)(F)c1ccc(COc2ccccc2OCc2ccc(C(F)(F)P(=O)(O)O)cc2)cc1`, in assay [1], the inhibition is 30%. Turning to `O=P(O)(O)C(F)(F)c1ccc(COc2cccc(OCc3ccc(C(F)(F)P(=O)(O)O)cc3)c2)cc1`, in assay [2], the inhibition was determined as 30%. On to `O=P(O)(O)C(F)(F)c1ccc(COCCOCc2ccc(C(F)(F)P(=O)(O)O)cc2)cc1`, for which the inhibition in assay [3] is 13%; in assay [4], 2%. As to `O=P(O)(O)C(F)(F)c1ccc(CCCCc2ccc(C(F)(F)P(=O)(O)O)cc2)cc1`, the inhibition in assay [5] was 16%; in assay [4], 9%.
